Assay results from different studies.
Each line is one published result; the experiments were not run side by side. pIC50, pKi: −log10 of the molar value.
Target: Adenosine receptor A1 (ADORA1, Homo sapiens, UniProt P30542)
Residues used in one study (P30542 1-326): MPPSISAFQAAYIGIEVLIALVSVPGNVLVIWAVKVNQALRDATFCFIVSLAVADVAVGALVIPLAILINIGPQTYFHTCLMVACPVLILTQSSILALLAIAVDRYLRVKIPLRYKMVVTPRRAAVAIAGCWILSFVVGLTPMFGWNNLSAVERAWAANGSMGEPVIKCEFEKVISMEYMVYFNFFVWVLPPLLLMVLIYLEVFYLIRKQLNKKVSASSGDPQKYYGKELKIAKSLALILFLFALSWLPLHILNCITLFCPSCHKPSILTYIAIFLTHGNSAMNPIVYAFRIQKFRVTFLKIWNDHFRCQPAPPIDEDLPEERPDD

Structure (SMILES)	observed	technique	notes	measurement	result
C#CCCCCC(=O)NCCNC(=O)COc1ccc(-c2nc3c([nH]2)c(=O)n(CCC)c(=O)n3CCC)cc1	ligand displacement	radioligand	cell membranes	pKi	6.97
CNC(=O)[C@@]12C[C@@H]1[C@@H](n1cnc3c(NCc4cn(-c5ccc(C(=O)NCCCF)cc5)nn4)nc(Cl)nc31)[C@H](O)[C@@H]2O	ligand displacement	radioligand	cell membranes	pKi	5.86
CCCCCCN1CCCn2c1nc1c2c(=O)n(C)c(=O)n1C	ligand displacement	radioligand	cell membranes	pKi	5.42
CNC(=O)[C@@]12C[C@@H]1[C@@H](n1cnc3c(NCc4cccc(C#CCCCc5cn(-c6ccc(F)c(N)c6)nn5)c4)nc(Cl)nc31)[C@H](O)[C@@H]2O	ligand displacement	radioligand	cell membranes	pKi	6.19
O[C@@H]1[C@H](O)CO[C@H]1n1cnc2c(NCc3cccc(Br)c3)ncnc21	ligand displacement	radioligand	cell membranes	pKi	5.48
COc1cccc(Cn2c(=O)n(CC3CC3)c(=O)c3c2nc2cc(OC)ccn23)c1	ligand displacement	radioligand	cell membranes	pKi	6.68
C#CCNc1nc(Cl)nc2c1ncn2[C@H]1[C@H](O)[C@H](O)[C@]2(C(=O)NC)C[C@H]12	ligand displacement	radioligand	cell membranes	pKi	6.40
CCCC[C@H](NC(=O)[C@H](C)c1c(C)[nH]c2ccc(O)cc12)c1ncc(-c2cc3ccccc3nc2OC)[nH]1	cell-free assay			pIC50	5.56
CNC(=O)[C@@]12C[C@@H]1[C@@H](n1cnc3c(NCCc4ccc(O)c(OC)c4)nc(C#Cc4ccc(Cl)s4)nc31)[C@H](O)[C@@H]2O	cell-free assay	radioligand		pKi	7.37
OC[C@@]12C[C@@H]1[C@@H](n1cnc3c(NC(C4CCCC4)C4CCCC4)nc(Cl)nc31)[C@H](O)[C@@H]2O	ligand displacement	radioligand		pKi	6.36
O[C@@H]1[C@H](O)CO[C@H]1n1cnc2c(NCc3cccc(I)c3)ncnc21	ligand displacement	radioligand	cell membranes	pKi	5.68
C=CN1CCCn2c1nc1c2c(=O)n(C)c(=O)n1C	ligand displacement	radioligand	cell membranes	pKi	< 5.00
COCCN(CCOC)C(=O)[C@@]12C[C@@H]1[C@@H](n1cnc3c(N)nc(Cl)nc31)[C@H](O)[C@@H]2O	ligand displacement	radioligand		pKi	6.00
CCNC(=O)C1OC(n2cnc3c(N)nc(NN=CC4CCC=CO4)nc32)C(O)C1O (centres unmarked)	ligand displacement	radioligand	cell membranes	pKi	7.12
